Data taken from ChEMBL document CHEMBL2429843 (J Med Chem, 2013).

Experiments:
[1] = Inhibition of Haemophilus influenzae TrmD using S-[methyl-3H] adenosyl-L-methionine as substrate assessed as leucine-tRNA methylation after 1 hr by scintillation proximity assay
Method in brief: (§1)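 Radiometric SPA: TrmD in 50 mM HEPES pH 7.5 with 5 mM MgCl2 (E. coli and K. pneumoniae 10 nM, S. aureus 10 nM, P. aeruginosa 5 nM, H. influenzae 4 nM in enzyme reagent), mixed 1:1 with a reagent of 0.05 μM [3H]SAM, 2 μM unlabelled SAM and 2 μM synthetic E. coli leucine-tRNA. Compounds are 2-fold serial DMSO dilutions. Incubation is 1 h at room temperature.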

[2] = Inhibition of Staphylococcus aureus TrmD using S-[methyl-3H] adenosyl-L-methionine as substrate assessed as leucine-tRNA methylation after 1 hr by scintillation proximity assay; method in brief: as §1
[3] = Inhibition of Escherichia coli TrmD using S-[methyl-3H] adenosyl-L-methionine as substrate assessed as leucine-tRNA methylation after 1 hr by scintillation proximity assay; method in brief: as §1
[4] = Selectivity ratio of IC50 for Staphylococcus aureus TrmD to IC50 for Escherichia coli TrmD
[5] = Selectivity ratio of IC50 for Escherichia coli TrmD to IC50 for Pseudomonas aeruginosa TrmD
[6] = Inhibition of Pseudomonas aeruginosa TrmD using S-[methyl-3H] adenosyl-L-methionine as substrate assessed as leucine-tRNA methylation after 1 hr by scintillation proximity assay; method in brief: as §1
[7] = Inhibition of Acinetobacter baumannii TrmD using S-[methyl-3H] adenosyl-L-methionine as substrate assessed as leucine-tRNA methylation after 1 hr by scintillation proximity assay
Klebsiella pneumoniae = assay: Inhibition of Klebsiella pneumoniae TrmD using S-[methyl-3H] adenosyl-L-methionine as substrate assessed as leucine-tRNA methylation after 1 hr by scintillation proximity assay; method in brief: as §1
[8] = target: T1, Histone-lysine N-methyltransferase SETD7 (Homo sapiens) (UniProt Q8WTS6); assay: Inhibition of human SET7/9 at 20 uM relative to control
T1 sequence (whole entry): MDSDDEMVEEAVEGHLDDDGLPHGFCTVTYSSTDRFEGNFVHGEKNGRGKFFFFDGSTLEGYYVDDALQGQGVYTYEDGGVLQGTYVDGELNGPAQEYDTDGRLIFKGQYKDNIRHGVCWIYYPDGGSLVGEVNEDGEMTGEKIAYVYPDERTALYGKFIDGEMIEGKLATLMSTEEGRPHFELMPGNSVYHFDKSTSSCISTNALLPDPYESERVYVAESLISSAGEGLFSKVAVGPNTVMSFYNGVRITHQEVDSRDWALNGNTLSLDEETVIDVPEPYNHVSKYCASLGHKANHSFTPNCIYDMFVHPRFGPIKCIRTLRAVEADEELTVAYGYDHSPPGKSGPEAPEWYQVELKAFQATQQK

[9] = Selectivity ratio for Escherichia coli TrmD over human PRMT1
[10] = target: Protein arginine N-methyltransferase 1 (Homo sapiens) (UniProt Q99873); assay: Inhibition of human PRMT1 at 20 uM relative to control
Chain of Protein arginine N-methyltransferase 1 (Homo sapiens) (Q99873 whole entry, looked up): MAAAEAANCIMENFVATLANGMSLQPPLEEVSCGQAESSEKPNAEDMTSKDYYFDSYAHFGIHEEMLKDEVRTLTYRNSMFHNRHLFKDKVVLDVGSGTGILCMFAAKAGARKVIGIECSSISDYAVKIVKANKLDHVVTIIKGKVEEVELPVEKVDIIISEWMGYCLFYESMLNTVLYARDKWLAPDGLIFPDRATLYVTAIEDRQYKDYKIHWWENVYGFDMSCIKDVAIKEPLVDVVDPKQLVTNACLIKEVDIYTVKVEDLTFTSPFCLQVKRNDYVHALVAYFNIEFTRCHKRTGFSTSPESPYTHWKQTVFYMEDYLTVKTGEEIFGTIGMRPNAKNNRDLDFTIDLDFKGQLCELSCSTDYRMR

[11] = Selectivity ratio for Escherichia coli TrmD over human SET7/9
[12] = Aqueous solubility of the compound; type: physicochemical; conditions: buffer

Row | IC50 [1] [µM] | IC50 [2] [µM] | IC50 [3] [µM] | Structure (SMILES) | other results
1 | 3.6 | 73 | 11 | O=C(NCc1cccnc1)c1csc2nc[nH]c(=O)c12 | –
2 | 0.42 | 2.7 | 0.29 | O=C(NCc1ccc(CN2CC[C@@H](O)C2)cc1)c1csc2nc[nH]c(=O)c12 | Ratio IC50 [4]: 5; Ratio IC50 [5]: 10; IC50 [6]: 0.063 µM; IC50 [7]: 0.24 µM; IC50 (Klebsiella pneumoniae): 0.51 µM
3 | 1.3 | 7.3 | 0.44 | O=C(NCc1ccc(CN2CCC(O)CC2)cc1)c1csc2nc[nH]c(=O)c12 | inhibition [8]: < 10%; Selectivity ratio [9]: 50; inhibition [10]: < 10%; Selectivity ratio [11]: 50
4 | 2.6 | 64 | 6.5 | O=C(NCc1ccccc1)c1csc2nc[nH]c(=O)c12 | –
5 | 64 | 105 | 33 | O=C(NCc1ccc(-c2ccccc2)cc1)c1csc2nc[nH]c(=O)c12 | –
6 | 0.67 | 34 | 2.1 | Cn1cc(-c2csc3nc[nH]c(=O)c23)cn1 | –
7 | > 200 | > 200 | > 200 | C[C@H](NC(=O)c1csc2nc[nH]c(=O)c12)c1ccccc1 | –
8 | – | – | – | COc1ccc(-c2n[nH]c(N)n2)cc1 | solubility [12]: > 500 µM
9 | 0.33 | 7.4 | 0.44 | NCCNCc1ccc(CNC(=O)c2csc3nc[nH]c(=O)c23)cc1 | inhibition [8]: < 10%; Selectivity ratio [9]: 50; inhibition [10]: < 10%; Ratio IC50 [4]: 5; Ratio IC50 [5]: 10; IC50 [6]: 0.044 µM; IC50 [7]: 0.74 µM; IC50 (Klebsiella pneumoniae): 0.61 µM; Selectivity ratio [11]: 50
10 | > 200 | > 200 | > 200 | O=c1[nH]cnc2scc(C3CCNC3)c12 (configuration not stated) | –
11 | 1.2 | 27 | 1.8 | CN(C)Cc1ccc(CNC(=O)c2csc3nc[nH]c(=O)c23)cc1 | –
12 | – | – | – | Cc1cccc2nc[nH]c(=O)c12 | solubility [12]: > 500 µM
13 | 1.7 | 12 | 1.3 | COCCNCc1ccc(CNC(=O)c2csc3nc[nH]c(=O)c23)cc1 | –
14 | 9.3 | 22 | 2.8 | O=C1CN(Cc2ccc(CNC(=O)c3csc4nc[nH]c(=O)c34)cc2)CCN1 | –
15 | 1.6 | 14 | 0.47 | O=C(NCc1ccc(CN2CCN(CCO)CC2)cc1)c1csc2nc[nH]c(=O)c12 | –
16 | 1.1 | 5.5 | 0.9 | N=C(N)c1ccc(CNC(=O)c2csc3nc[nH]c(=O)c23)cc1 | –
17 | > 200 | > 200 | > 200 | CC(=O)N1CCC(c2csc3nc[nH]c(=O)c23)C1 (configuration not stated) | –
18 | – | – | – | c1ccc2[nH]c(-c3cnco3)cc2c1 | solubility [12]: > 500 µM
19 | 7.1 | 25 | 4.7 | NC(=O)c1ccc(CNC(=O)c2csc3nc[nH]c(=O)c23)cc1 | –
20 | 8.2 | 72 | 19 | O=C(NCc1ccncc1)c1csc2nc[nH]c(=O)c12 | –
21 | 0.33 | 1.2 | 0.18 | NC1CCN(Cc2ccc(CNC(=O)c3csc4nc[nH]c(=O)c34)cc2)CC1 | inhibition [8]: < 10%; Selectivity ratio [9]: 50; inhibition [10]: < 10%; Ratio IC50 [4]: 5; Ratio IC50 [5]: 10; IC50 [6]: < 0.039 µM; IC50 [7]: 0.58 µM; IC50 (Klebsiella pneumoniae): 0.35 µM; Selectivity ratio [11]: 50
22 | 16 | 21 | 52 | O=c1[nH]cnc2scc(C3CCCC3)c12 | –

Row | IC50 [1] [µM] | IC50 [2] [µM] | IC50 [3] [µM] | Structure (SMILES) | other results
23 | 0.49 | 2.9 | 0.19 | N=C(NCc1ccc(CNC(=O)c2csc3nc[nH]c(=O)c23)cc1)NC1CC1 | inhibition [8]: < 10%; Selectivity ratio [9]: 50; inhibition [10]: < 10%; Selectivity ratio [11]: 50
24 | 0.44 | 2.7 | 0.4 | NCCN1CCN(Cc2ccc(CNC(=O)c3csc4nc[nH]c(=O)c34)cc2)CC1 | inhibition [8]: < 10%; Selectivity ratio [9]: 50; inhibition [10]: < 10%; Selectivity ratio [11]: 50
25 | 1.1 | 6.7 | 4.8 | O=c1[nH]cnc2onc(-c3ccccc3)c12 | solubility [12]: > 500 µM
26 | 1.1 | 4.7 | 0.67 | O=C(NCc1ccc(CN2CCCC2)cc1)c1csc2nc[nH]c(=O)c12 | –
27 | 1.2 | 1.8 | 0.89 | O=C(NCc1ccc(CNCCO)cc1)c1csc2nc[nH]c(=O)c12 | –
28 | 0.66 | 5.2 | 0.33 | NC1CCCN(Cc2ccc(CNC(=O)c3csc4nc[nH]c(=O)c34)cc2)C1 (configuration not stated) | inhibition [8]: < 10%; Selectivity ratio [9]: 50; inhibition [10]: < 10%; Selectivity ratio [11]: 50
29 | 1 | 6.6 | 1 | CCCNCc1ccc(CNC(=O)c2csc3nc[nH]c(=O)c23)cc1 | –
30 | 0.6 | 6.3 | 0.4 | O=C(NCc1ccc(CN2CC[C@H](O)C2)cc1)c1csc2nc[nH]c(=O)c12 | Ratio IC50 [4]: 5; Ratio IC50 [5]: 10; IC50 [6]: 0.12 µM; IC50 [7]: 0.63 µM; IC50 (Klebsiella pneumoniae): 0.63 µM
31 | 1.7 | 62 | 6.9 | Cc1ccc(-c2csc3ncnc(O)c23)cc1 | –
32 | 49 | > 200 | 123 | C[C@@H](NC(=O)c1csc2nc[nH]c(=O)c12)c1ccccc1 | –
33 | 4.7 | 11 | 17 | Oc1ncnc2scc(-c3ccccc3)c12 | –
34 | 8 | > 200 | 139 | O=C(NCc1ccccn1)c1csc2nc[nH]c(=O)c12 | –
35 | 30 | 1.4 | > 200 | O=c1[nH]cnc2[nH]nc(-c3ccccc3)c12 | –
36 | 0.33 | 1.8 | 0.33 | NC1CN(Cc2ccc(CNC(=O)c3csc4nc[nH]c(=O)c34)cc2)C1 | Ratio IC50 [4]: 5; Ratio IC50 [5]: 10; IC50 [6]: 0.25 µM; IC50 [7]: 1.3 µM; IC50 (Klebsiella pneumoniae): 1.3 µM
37 | 10 | 38 | 5.9 | O=C(NCc1ccc(CO)cc1)c1csc2nc[nH]c(=O)c12 | –
38 | 1.8 | 12 | 4.9 | NCC1CCC(CNC(=O)c2csc3nc[nH]c(=O)c23)CC1 (configuration not stated) | –
39 | 17 | 2.3 | 98 | O=c1[nH]cnc2[nH]cc(-c3ccccc3)c12 | –
40 | – | – | – | Cc1[nH]c2c(=O)n(C3CCNCC3)ccc2c1Cl | solubility [12]: > 500 µM
41 | 1.6 | 7.6 | 0.89 | O=C(NCc1ccc(CN2CCNCC2)cc1)c1csc2nc[nH]c(=O)c12 | inhibition [8]: < 10%; Selectivity ratio [9]: 50; inhibition [10]: < 10%; Selectivity ratio [11]: 50
42 | 11 | > 200 | – | O=c1[nH]cnc2ccc(-c3ccccc3)cc12 | –
43 | 144 | 1340 | 120 | O=c1[nH]cnc2sccc12 | –
44 | > 200 | > 200 | > 200 | CN(Cc1ccccc1)C(=O)c1csc2nc[nH]c(=O)c12 | –
